{"source": "paper PMC12297526", "about": "(Communications Chemistry, 2025)", "key": {"[1]": {"details": "0.1 M KCl; ref 4 (supplement), 15; cited from earlier work"}, "[2]": {"details": "cited from earlier work; for pMn: 11 (supplement), 8, 17, 18, 34"}, "Zn": {"experiment": "Zn", "format": "physicochemical", "details": "pH = 6.0, 25 mM Zn(II), 37 °C, 1 mM complex; mean ± SD, n = 3"}, "[3]": {"details": "pH 7.4, 25 °C, [Cu(II)] = 10^-5 M; cited from earlier work"}, "[4]": {"details": "20 MHz, 298 K; cited from earlier work"}, "[5]": {"experiment": "log P estimation by UPLC retention time", "format": "physicochemical", "details": "estimated from UPLC retention time with calibration standards", "procedure,_shortened": "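Complexes and standards (DMSO, DMF, pyridine, phenol, nitrobenzene) run on reversed-phase UPLC. C18, 2.5 μm, 2.1 × 100 mm column; 10 mM ammonium acetate/ACN gradient at 0.4 mL min−1. Calibration of log TR against known log P for the standards; complex log P read from its retention time.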"}, "[6]": {"experiment": "pH-potentiometric titration, thermodynamic stability constants of Mn", "format": "physicochemical", "details": "for log KMnL: I = 0.1 M KCl, 25 °C, mean ± SD, n = 3", "procedure,_shortened": "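Ligand and Mn(II) (1.05:1 molar) in 0.1 M KCl titrated with 0.5 M NaOH from pH 1.7 to 12.0 at 25 °C under nitrogen. MnCl2 stock held at pH 6 and calibrated by ICP-MS. Data fitted for stability constants and speciation; titrations in triplicate. pMn calculated at pH 7.4.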"}, "normal BALB/c mice": {"test_system": "normal BALB/c mice", "experiment": "In vivo T1-weighted MRI of normal mice, 3.0 T clinical scanner", "details": "intravenous, 0.05 mmol kg^−1", "procedure,_shortened": "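Male BALB/c mice (25 ± 3 g) anaesthetised with avertin (0.6 mL per 20 g) and imaged in a mouse coil at 3.0 T. Coronal and transverse T1-weighted baseline scans taken, then complex given i.v. in PBS pH 7.4 at 0.05 mmol kg−1 and scanning continued ~30 min. Relative enhancement = (SIpost – SIpre)/SIpre × 100% from ROIs on liver and kidney.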"}, "Solubility in pure water": {"experiment": "Solubility in pure water", "format": "physicochemical", "details": "25 °C"}, "[7]": {"details": "complexes with heptadentate ligands"}}, "note": "Read-outs that look alike come from different tables or passages of the source."}
{"compound": "O=C(O)CN1CCNCCN(CC(=O)O)CCNCC1", "note": "[1,7-DO2A]", "values": [{"measurement": "Σ log KiH", "setting": "[1]", "value": 28.05}]}
{"compound": "O=C(O)CN1CCNCCN(CC(=O)O)CCN(CC(=O)O)CC1", "note": "[DO3A]", "values": [{"measurement": "log KMnL", "setting": "[2]; [7]", "value": 16.55}]}
{"compound": "CCOc1ccc(C[C@@H](CN(CCN(CC(=O)[O-])CC(=O)[O-])CC(=O)[O-])N(CC(=O)[O-])CC(=O)[O-])cc1.[Gd+3].[Na+].[Na+]", "note": "[Gd(EOB-DTPA)]", "values": [{"measurement": "t1/2 (dissociation half-life)", "setting": "Zn", "value": 0.25, "unit": "h"}]}
{"compound": "O=C([O-])CN1CCNCCNCCN(CC(=O)[O-])CC1.[Mn+2]", "note": "[Mn(1,4-DO2A)]", "values": [{"measurement": "half-life (t1/2)", "setting": "[3]", "value": 48, "unit": "h"}, {"measurement": "^20r1 (relaxivity)", "setting": "[4]", "value": 2.1, "unit": "mM⁻¹ s⁻¹"}, {"measurement": "log P", "setting": "[5]", "value": 0.57}, {"measurement": "log KMnL", "setting": "[2]; introduction, Mn(1,4-DO2A) vs Mn(NOTA)", "value": 16.1}, {"measurement": "log KMnL", "setting": "[6]", "value": 15.5}, {"measurement": "pMn", "setting": "[6]; pH 7.4, [Mn(II)] = [L] = 10^−5 M", "value": 7.20}, {"measurement": "excretion route / organ preference seen by MRI", "setting": "normal BALB/c mice", "value": "predominantly excreted through the renal route"}, {"measurement": "Solubility", "setting": "Solubility in pure water", "value": 260, "unit": "mg/mL"}]}
{"compound": "O=C([O-])CN1CCNCCN(CC(=O)[O-])CCNCC1.[Mn+2]", "note": "[Mn(1,7-DO2A)]", "values": [{"measurement": "log P", "setting": "[5]", "value": 0.47}, {"measurement": "log KMnL", "setting": "[6]", "value": 14.7}]}
{"compound": "O=C([O-])CN1CCNCCN(CC(=O)[O-])Cc2cccc(n2)C1.[Mn+2]", "note": "[Mn(3,9-PC2A)]", "values": [{"measurement": "half-life (t1/2)", "setting": "[3]", "value": 21, "unit": "h"}, {"measurement": "pMn", "setting": "[2]; 0.15 M NaCl", "value": 8.64}, {"measurement": "log KMnL", "setting": "[2]; 0.15 M NaCl, 11 (supplement), 17", "value": 17.09}]}
{"compound": "O=C(O)CN1CCN(CC(=O)O)Cc2cccc(n2)CN(CC(=O)O)CC1", "note": "[PCTA]", "values": [{"measurement": "log KMnL", "setting": "[2]; [7]", "value": 16.83}]}
{"compound": "Mn(EDTA)", "values": [{"measurement": "half-life (t1/2)", "setting": "[3]", "value": 0.08, "unit": "h"}, {"measurement": "pMn", "setting": "[2]; 0.15 M NaCl", "value": 7.83}]}
